Source: ChEMBL document CHEMBL5649170, “Sustained microglial depletion with CSF1R inhibitor impairs parenchymal plaque development in an Alzheimer's disease model” (Nat Commun, 2019)
Active and inactive are the calls of the source. No cut-off for these calls is given here.

How the values were obtained:
[1] = molecular target: T1, Macrophage colony-stimulating factor 1 receptor (Mus musculus) (UniProt P09581); test: In vivo inhibition of CSF1R in wildtype mouse assessed as microglial numbers by measuring number of Iba positive cells per FOV in somatosensory cortex at 75 ppm administered as rodent chow starting from 1.5 months and measured after 5 months by immunolabeling based confocal microscopic analysis (reference value: 218 to 349); type: functional; settings: route po, time 3.5 months
T1 sequence (whole entry): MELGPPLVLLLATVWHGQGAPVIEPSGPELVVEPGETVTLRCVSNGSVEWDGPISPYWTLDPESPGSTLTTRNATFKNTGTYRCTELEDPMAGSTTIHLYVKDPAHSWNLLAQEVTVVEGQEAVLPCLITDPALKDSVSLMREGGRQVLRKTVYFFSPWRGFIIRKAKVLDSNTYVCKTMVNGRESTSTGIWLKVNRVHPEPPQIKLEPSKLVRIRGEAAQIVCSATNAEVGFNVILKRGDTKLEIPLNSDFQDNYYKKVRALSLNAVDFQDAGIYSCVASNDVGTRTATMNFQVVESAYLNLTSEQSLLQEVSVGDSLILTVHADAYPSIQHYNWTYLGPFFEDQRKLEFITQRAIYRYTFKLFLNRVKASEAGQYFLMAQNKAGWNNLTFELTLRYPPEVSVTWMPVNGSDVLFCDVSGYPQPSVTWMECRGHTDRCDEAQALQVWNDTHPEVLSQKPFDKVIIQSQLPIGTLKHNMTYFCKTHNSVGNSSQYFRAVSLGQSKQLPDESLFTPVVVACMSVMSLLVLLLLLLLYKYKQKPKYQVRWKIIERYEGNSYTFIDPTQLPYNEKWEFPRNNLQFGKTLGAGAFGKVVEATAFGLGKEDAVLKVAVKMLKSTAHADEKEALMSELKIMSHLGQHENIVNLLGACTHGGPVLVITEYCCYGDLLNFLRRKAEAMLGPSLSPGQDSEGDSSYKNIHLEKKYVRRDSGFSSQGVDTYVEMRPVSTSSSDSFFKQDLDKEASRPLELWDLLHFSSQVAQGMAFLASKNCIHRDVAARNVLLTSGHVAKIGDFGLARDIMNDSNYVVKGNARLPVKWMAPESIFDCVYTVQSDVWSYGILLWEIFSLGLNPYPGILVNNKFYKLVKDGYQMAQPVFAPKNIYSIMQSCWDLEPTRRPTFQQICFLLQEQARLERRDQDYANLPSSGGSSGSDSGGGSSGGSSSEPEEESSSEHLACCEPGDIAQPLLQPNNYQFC

[2] = molecular target: Phosphorylase b kinase gamma catalytic chain, skeletal muscle/heart isoform (Homo sapiens, UniProt Q16816); test: Inhibition of PHKG1 (unknown origin)
Sequence of Phosphorylase b kinase gamma catalytic chain, skeletal muscle/heart isoform (Q16816 whole entry, canonical isoform): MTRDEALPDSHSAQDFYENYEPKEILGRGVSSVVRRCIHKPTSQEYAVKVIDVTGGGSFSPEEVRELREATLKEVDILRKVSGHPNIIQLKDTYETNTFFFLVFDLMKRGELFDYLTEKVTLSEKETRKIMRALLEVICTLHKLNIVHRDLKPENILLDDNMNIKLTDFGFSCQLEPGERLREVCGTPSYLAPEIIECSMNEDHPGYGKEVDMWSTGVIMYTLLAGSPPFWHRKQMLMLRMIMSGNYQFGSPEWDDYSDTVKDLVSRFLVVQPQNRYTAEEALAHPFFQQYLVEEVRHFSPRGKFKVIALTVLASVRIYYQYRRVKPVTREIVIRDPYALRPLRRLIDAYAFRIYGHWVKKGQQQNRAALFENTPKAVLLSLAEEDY

CDK7/Cyclin H/MNAT1 = CDK7/Cyclin H/MNAT1 (Homo sapiens, UniProt P50613); test: Inhibition of CDK7/CyclinH/MNAT1 (unknown origin); type: protein-complex assay
[3] = molecular target: Casein kinase I isoform gamma-3 (Homo sapiens, UniProt Q9Y6M4); test: Inhibition of CSNK1G3 (unknown origin)
Sequence of Casein kinase I isoform gamma-3 (Q9Y6M4 whole entry, canonical isoform): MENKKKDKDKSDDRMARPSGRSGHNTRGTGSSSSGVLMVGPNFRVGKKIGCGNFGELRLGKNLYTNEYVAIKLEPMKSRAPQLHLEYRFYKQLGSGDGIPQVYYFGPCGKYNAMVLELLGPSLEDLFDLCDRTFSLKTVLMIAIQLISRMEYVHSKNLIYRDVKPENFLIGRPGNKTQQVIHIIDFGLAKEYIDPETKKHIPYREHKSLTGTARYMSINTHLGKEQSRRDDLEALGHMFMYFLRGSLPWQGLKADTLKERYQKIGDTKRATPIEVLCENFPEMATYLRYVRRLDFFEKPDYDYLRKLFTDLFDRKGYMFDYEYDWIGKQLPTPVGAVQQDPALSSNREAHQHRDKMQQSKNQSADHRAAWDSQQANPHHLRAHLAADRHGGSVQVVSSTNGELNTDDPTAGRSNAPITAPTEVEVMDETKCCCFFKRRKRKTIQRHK

[4] = molecular target: Serine/threonine-protein kinase Chk1 (Homo sapiens, UniProt O14757); test: Inhibition of CHEK1 (unknown origin)
Sequence of Serine/threonine-protein kinase Chk1 (O14757 whole entry): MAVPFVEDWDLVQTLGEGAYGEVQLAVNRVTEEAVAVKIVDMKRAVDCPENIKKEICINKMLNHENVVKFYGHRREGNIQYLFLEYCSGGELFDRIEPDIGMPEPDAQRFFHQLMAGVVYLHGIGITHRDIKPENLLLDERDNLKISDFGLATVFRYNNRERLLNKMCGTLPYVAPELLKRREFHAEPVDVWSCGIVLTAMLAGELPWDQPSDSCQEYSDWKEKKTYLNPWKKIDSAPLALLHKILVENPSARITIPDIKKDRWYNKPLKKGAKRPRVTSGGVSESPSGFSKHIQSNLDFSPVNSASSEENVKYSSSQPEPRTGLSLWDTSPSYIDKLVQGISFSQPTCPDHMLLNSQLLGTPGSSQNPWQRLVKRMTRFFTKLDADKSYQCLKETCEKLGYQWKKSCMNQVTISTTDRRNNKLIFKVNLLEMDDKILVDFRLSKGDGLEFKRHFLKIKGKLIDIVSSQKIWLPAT

[5] = molecular target: cGMP-dependent protein kinase 1 (Homo sapiens, UniProt Q13976); test: Inhibition of PRKG1 (unknown origin)
[6] = molecular target: Serine/threonine-protein kinase 4 (Homo sapiens, UniProt Q13043); test: Inhibition of STK4 (unknown origin)
Sequence of Serine/threonine-protein kinase 4 (Q13043 whole entry): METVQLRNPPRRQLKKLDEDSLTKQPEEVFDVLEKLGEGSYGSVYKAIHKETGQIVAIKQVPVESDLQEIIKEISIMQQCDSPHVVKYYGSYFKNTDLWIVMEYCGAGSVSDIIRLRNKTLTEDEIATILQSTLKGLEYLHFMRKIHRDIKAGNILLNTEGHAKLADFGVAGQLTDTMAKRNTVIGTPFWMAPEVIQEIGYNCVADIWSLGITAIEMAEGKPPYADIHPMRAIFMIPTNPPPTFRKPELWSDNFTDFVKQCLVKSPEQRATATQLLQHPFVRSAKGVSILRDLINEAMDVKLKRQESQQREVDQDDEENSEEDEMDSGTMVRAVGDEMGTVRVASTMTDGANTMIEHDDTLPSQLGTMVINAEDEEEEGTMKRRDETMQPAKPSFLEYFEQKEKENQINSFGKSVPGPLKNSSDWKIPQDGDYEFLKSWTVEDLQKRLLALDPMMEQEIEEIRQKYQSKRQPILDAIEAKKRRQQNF

Mus musculus [7] = test: Antialzheimer activity in 5XFAD mouse assessed as number of GFAP positive cell per FOV in retro spinal cortex at 1200 ppm administered as rodent chow for 10 to 24 weeks by immunolabelling based confocal microscopic analysis (reference value: 217 to 477); type: functional; settings: route po, time 10-24 weeks
[8] = molecular target: Tyrosine-protein kinase ABL1 (Homo sapiens, UniProt P00519); test: Inhibition of ABL1 (unknown origin)
[9] = Effect on C1qa gene expression in wild type mouse hippocampus at 1200 ppm administered as rodent chow starting from 1.5 months and measured after 7 months by RNA-Seq analysis (reference value: 17.148 to 23.051 RPKM); type: functional; settings: route po, time 5.5 months, 4015 h
Outline: (§1)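 WT and 5xFAD mice were treated with 1200 ppm PLX5622 chow or control chow from 1.5 to 7 months of age. Brains were microdissected into cortex, hippocampus and thalamus, and RNA was extracted from tissue powder. Whole-transcriptome RNA-Seq libraries were sequenced, with n = 4 per group per region (48 samples).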

Mus musculus [10] = test: Antialzheimer activity in 5XFAD mouse assessed as iron reactivity by measuring hemosiderin intensity of prussian blue staining in thalamus at 1200 ppm administered as rodent chow starting from 1.5 months and measured after 7 months by confocal microscopic analysis (reference value: 0.39 to 3.131 a.u.); type: functional; settings: route po, time 5.5 months, 4015 h
Outline: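 Wild-type or 5xFAD mice fed PLX5622 (1200 ppm) in AIN-76A chow from 1.5 months of age, examined in 4- and 7-month-old cohorts. Brain sections stained with a Prussian blue kit per kit instructions to detect iron deposits (microbleeds).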

Mus musculus [11] = test: Antialzheimer activity in 5XFAD mouse assessed as microglial elimination in thalamus by measuring reduction in Thio-S positive plaques at 1200 ppm administered as rodent chow for 14 weeks by Thio-S staining based confocal microscopic analysis; type: functional, organism-based; settings: route po
Mus musculus [12] = test: Antialzheimer activity in 5XFAD mouse assessed as alteration in plaque morphology by measuring mean plaque intensity in subiculum at 1200 ppm administered as rodent chow starting from 1.5 months and measured after 7 months by Thio-S labeling based confocal microscopic analysis (reference value: 129.81 to 150.11); type: functional; settings: route po, time 5.5 months, 4015 h
[13] = Effect on C1qa gene expression in wild type mouse thalamus at 1200 ppm administered as rodent chow starting from 1.5 months and measured after 7 months by RNA-Seq analysis (reference value: 19.070 to 32.518); type: functional; settings: route po, time 5.5 months, 4015 h; outline: as §1
[14] = molecular target: Homeodomain-interacting protein kinase 2 (Homo sapiens, UniProt Q9H2X6); test: Inhibition of HIPK2 (unknown origin)
Sequence of Homeodomain-interacting protein kinase 2 (Q9H2X6 whole entry): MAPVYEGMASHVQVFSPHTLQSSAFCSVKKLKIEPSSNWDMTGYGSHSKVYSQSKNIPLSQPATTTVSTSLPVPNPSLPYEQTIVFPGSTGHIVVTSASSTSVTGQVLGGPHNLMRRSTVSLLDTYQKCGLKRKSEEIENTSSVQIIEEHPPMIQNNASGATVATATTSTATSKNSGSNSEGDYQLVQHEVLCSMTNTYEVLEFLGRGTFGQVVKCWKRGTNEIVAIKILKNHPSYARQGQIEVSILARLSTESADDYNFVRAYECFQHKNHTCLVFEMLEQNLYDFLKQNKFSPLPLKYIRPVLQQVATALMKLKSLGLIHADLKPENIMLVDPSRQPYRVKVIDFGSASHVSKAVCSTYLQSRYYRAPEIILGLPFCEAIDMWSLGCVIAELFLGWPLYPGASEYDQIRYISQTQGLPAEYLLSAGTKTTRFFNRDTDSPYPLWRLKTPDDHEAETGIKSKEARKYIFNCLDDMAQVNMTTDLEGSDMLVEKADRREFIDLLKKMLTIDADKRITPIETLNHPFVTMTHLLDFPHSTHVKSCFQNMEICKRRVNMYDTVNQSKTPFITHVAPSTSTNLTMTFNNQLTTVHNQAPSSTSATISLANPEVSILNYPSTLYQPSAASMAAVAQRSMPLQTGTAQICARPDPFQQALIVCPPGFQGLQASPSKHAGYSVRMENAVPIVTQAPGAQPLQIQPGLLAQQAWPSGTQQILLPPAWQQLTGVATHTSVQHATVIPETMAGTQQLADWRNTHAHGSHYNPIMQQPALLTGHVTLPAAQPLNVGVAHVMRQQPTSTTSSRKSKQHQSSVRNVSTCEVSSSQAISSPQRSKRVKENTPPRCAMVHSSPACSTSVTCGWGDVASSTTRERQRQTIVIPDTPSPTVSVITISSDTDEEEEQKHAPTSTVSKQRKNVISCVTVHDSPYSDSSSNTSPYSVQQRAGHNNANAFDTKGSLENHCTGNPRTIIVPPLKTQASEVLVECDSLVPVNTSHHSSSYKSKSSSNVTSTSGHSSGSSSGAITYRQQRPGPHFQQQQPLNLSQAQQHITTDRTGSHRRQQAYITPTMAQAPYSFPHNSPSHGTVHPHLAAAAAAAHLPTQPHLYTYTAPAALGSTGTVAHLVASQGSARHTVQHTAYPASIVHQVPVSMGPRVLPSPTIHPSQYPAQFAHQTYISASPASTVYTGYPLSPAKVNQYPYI

Mus musculus [15] = test: Antialzheimer activity in 5XFAD mouse assessed as amyloidbeta42 level in detergent soluble thalamus fraction measured per microgram protein at 1200 ppm administered as rodent chow starting from 1.5 months and measured after 7 months by ELISA (reference value: 0 to 0.271 pg); type: functional; settings: route po, time 5.5 months, 4015 h
Outline: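 PLX5622 at 1200 ppm in chow given to 5xFAD mice from 1.5 months to 4 or 7 months of age; cortex and thalamus homogenized in TPER (detergent-soluble), pellets re-homogenized in 70% formic acid and spun 100,000 g, 1 h, 4 °C (insoluble); protein by Bradford/Lowry; Aβ species measured by Meso Scale electrochemiluminescence immunoassay, normalized to protein; n = 7–8 per group at 7 months.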

[16] = molecular target: Tyrosine-protein kinase JAK3 (Homo sapiens, UniProt P52333); test: Inhibition of JAK3 (unknown origin)
Sequence of Tyrosine-protein kinase JAK3 (P52333 whole entry): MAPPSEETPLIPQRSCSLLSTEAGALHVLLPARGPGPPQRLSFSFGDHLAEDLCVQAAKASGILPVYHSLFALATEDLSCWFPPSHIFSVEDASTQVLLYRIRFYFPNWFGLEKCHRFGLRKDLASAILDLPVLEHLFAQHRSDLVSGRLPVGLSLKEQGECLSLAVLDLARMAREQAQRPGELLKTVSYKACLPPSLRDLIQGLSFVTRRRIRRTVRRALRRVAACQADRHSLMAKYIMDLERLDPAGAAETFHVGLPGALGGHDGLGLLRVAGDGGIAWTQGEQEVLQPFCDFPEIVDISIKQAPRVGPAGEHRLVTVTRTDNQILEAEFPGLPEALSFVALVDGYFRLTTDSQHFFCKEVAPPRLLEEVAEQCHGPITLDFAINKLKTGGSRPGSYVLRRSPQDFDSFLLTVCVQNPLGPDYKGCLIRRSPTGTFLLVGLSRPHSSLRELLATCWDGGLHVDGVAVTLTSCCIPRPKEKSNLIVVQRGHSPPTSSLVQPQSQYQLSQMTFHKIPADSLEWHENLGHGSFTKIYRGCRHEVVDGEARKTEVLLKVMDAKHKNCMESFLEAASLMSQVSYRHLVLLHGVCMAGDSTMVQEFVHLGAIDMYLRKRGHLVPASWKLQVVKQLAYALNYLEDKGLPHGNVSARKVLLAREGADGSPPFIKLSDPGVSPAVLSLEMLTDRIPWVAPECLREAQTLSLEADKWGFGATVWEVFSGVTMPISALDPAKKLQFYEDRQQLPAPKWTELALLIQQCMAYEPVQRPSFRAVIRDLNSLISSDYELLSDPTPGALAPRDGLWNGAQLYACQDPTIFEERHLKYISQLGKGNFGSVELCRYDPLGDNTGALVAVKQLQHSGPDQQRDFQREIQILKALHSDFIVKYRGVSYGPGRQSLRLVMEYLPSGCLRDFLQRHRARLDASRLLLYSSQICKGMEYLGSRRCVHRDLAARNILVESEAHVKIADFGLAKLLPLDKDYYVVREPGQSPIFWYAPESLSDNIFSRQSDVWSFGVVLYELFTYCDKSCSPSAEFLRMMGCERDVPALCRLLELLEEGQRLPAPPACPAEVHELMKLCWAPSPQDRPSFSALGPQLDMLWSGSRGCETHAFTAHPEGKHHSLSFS

[17] = molecular target: Serine/threonine-protein kinase PLK3 (Homo sapiens, UniProt Q9H4B4); test: Inhibition of PLK3 (unknown origin)
[18] = molecular target: MAP/microtubule affinity-regulating kinase 3 (Homo sapiens, UniProt P27448); test: Inhibition of MARK3 (unknown origin)
Sequence of MAP/microtubule affinity-regulating kinase 3 (P27448 whole entry): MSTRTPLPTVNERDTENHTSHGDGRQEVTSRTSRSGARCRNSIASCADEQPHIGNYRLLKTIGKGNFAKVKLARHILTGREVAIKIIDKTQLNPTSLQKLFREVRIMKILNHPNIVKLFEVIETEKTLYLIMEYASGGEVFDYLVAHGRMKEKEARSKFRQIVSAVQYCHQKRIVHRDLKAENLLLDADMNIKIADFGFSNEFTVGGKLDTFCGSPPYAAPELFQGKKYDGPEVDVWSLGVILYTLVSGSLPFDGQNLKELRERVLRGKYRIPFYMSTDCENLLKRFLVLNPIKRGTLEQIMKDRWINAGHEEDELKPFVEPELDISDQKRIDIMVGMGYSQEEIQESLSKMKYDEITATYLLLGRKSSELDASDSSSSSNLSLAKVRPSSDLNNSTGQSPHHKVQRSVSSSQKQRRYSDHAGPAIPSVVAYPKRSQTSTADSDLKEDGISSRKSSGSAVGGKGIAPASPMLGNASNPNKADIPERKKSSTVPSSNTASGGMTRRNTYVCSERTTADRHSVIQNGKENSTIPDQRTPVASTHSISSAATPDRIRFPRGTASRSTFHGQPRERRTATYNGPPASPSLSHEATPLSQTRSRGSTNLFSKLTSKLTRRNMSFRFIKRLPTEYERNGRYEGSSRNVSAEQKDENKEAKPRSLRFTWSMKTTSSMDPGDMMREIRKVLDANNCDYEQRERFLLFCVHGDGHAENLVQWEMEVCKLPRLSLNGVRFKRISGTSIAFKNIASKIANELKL

Mus musculus [19] = test: Antialzheimer activity in 5XFAD mouse assessed as number of Thio-S positive plaques per FOV in […] cortex at 1200 ppm administered as rodent chow starting from 1.5 months and measured after 7 months by Thio-S staining based confocal microscopic analysis (reference value: 52 to 140); type: functional; settings: route po, time 5.5 months, 4015 h

SMILES	Activity [1]	IC50 [2] [µM]	IC50 (CDK7/Cyclin H/MNAT1) [µM]	IC50 [3] [µM]	IC50 [4] [µM]	IC50 [5] [µM]	IC50 [6] [µM]	Activity (Mus musculus [7])	IC50 [8] [µM]	Activity [9] [RPKM]	Flu intensity (Mus musculus [10]) [a.u.]	Activity (Mus musculus [11])	Activity (Mus musculus [12])	Activity [13] [RPKM]	IC50 [14] [µM]	Activity (Mus musculus [15]) [pg]	IC50 [16] [µM]	IC50 [17] [µM]	IC50 [18] [µM]	Activity (Mus musculus [19])
FC(F)(F)c1ccc(CNc2ccc(Cc3c[nH]c4ncc(Cl)cc34)cn2)cn1 [PEXIDARTINIB]	205	–	–	–	–	–	–	–	–	–	–	–	–	–	–	–	–	–	–	–
COc1ncc(F)cc1CNc1ccc(Cc2c[nH]c3ncc(C)cc23)c(F)n1 [PLX-5622]	–	> 1	> 1	> 1	> 1	> 1	> 1	92	> 1	0.17	0.1	inactive	83.86	0	> 1	0	> 1	> 1	> 1	17
